Screening results from PubChem.
Most compounds without a hit are left out; they make up all but 4.1% or so of the library.
FLuc inh counter – inhibits firefly luciferase, flagging false hits in luciferase inhibition screens. P08659. ATPLite firefly luciferase biochemical luminescence, 10 min. inhibition, % at 10 µM. 200,000 compounds, 1.5% hits. AID 1006;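 active = inhibition above about 50% when tested at 10 µM, limit read from the data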
Target sequence (P08659 whole entry, looked up): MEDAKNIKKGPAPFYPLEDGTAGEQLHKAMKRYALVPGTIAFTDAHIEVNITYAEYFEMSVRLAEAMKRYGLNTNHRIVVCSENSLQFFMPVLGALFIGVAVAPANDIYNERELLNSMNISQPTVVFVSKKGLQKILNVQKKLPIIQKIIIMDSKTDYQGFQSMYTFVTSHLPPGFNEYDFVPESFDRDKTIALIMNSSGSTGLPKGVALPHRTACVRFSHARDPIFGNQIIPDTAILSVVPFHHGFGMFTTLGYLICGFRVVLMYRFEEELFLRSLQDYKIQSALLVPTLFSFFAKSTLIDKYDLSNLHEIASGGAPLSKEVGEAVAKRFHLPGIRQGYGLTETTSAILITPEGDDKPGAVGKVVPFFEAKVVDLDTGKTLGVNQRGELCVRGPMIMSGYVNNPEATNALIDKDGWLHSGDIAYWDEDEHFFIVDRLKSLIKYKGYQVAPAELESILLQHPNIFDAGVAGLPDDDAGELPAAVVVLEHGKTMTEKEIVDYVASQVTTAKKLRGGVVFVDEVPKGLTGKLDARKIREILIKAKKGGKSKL
STAT1 act – STAT1 signaling activation | NIH 3T3 STAT1-luciferase reporter, IFN-gamma, luminescence; 100% = IFN-gamma alone, no compound | activation (% of control), % at 5.5 µM | 200,000 compounds, 2.6% hits | AID 932;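 active = activation above the screen-wide mean activation plus 3 SD, cut at about 130% in these data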;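 note: raw ratio to IFN-gamma control signal so 100% means no change and 0% no light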
NF-kB neuron act – raises NF-kB expression in human neuronal cells | NF-kB reporter expression; active compounds read high | fold change at 12.5 µM | 190,000 compounds, 1.6% hits | AID 1239; in the data active = fold change above about 3.3
FLuc act counter – affects firefly luciferase, flagging false hits in luciferase stimulation screens; activation factor at 10 µM; P08659; 200,000 tested, under 10 active; ATPlite luciferase biochemical, luminescence, 10 min; 0 = ATP-free wells, 1 = DMSO control;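 active = luciferase activation factor, scaled between plate controls, of at least 2 with compound at 10 µM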
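Material: Luciferase/luciferin reagent mix | Doses: Test compounds dosed from 2 mM stocks in 100% DMSO | Timing: 10 min incubation after luciferase reagent addition, room temperature | Measured by: Luminescence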
APP 5'UTR act – APP 5'UTR luciferase reporter activation; AID 1276; SH-SY5Y APP 5'UTR luciferase reporter, luminescence; zero percent = DMSO vehicle wells; 190,000 compounds, 1% hits; activation, % at 2 µM;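 active = activation above a set limit, based on mean plus 3 SD of controls, cut at about 140% in these data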
* hit, by the source's call; x = no result shown.

SMILES	FLuc inh counter	STAT1 act	NF-kB neuron act	FLuc act counter	APP 5'UTR act
O=C(NCc1ccccc1)N1CCC(n2cnc3cc(F)ccc32)CC1	0.5	95.6	1.05	1	-0.6
CCOc1ccc(NC(=O)Cc2ccccc2)cc1	24.9	134.8*	2.23	0.8	40.6
Cc1[nH]n(-c2ccccc2)c(=O)c1C=NC1CCCCC1	4.2	119.8	6.1*	1	-1.5
CCOc1ccc(NC(=S)NCc2nc3ccccc3[nH]2)cc1	-3.3	97.7	0.73	1	-5.1
O=C(N/N=C/C=C/c1ccccc1[N+](=O)[O-])c1cccnc1	-5.5	98.0	0.85	1.1	6.3
CC(C)C(NS(=O)(=O)c1ccc2c(c1)oc(=O)n2C)C(=O)N1CCN(Cc2ccccc2)CC1 (stereo not drawn)	-3.0	101.4	1.38	1	-10.5
Cc1ccc(S(=O)(=O)/C(C#N)=C/c2c[nH]c3ccccc23)cc1	-6.9	84.4	1.37	1.1	11.2
Cc1cccc(Sc2c([N+](=O)[O-])ncn2C)c1	52.5*	100.7	1.29	0.5	3.0
O=C(Cn1nnc2ccccc21)N1CCCCC1	-3.0	99.2	1.05	1	-3.8
Cc1ccc2c(c1)sc[n+]2Cc1ccccc1	9.9	135.3*	2.15	0.9	28.4
c1ccc(-c2ncc(-c3ccn[nH]3)s2)cc1	66.4*	120.5	7.31*	0.3	230.5*
Cc1nc2c(C(=O)N3CCCCC3)cnn2c(C)c1Cc1ccccc1F	20.8	137.6*	1.45	0.8	132.1
Fc1cccc(Cl)c1Cn1nnc(-c2ccc3c(c2)OCO3)n1	11.7	119.3	3.57*	0.9	67.7
COc1ccc2c(c1)CCC1C2=NN(/C(C)=C\C(C)=O)C1c1ccc(F)cc1 (stereo not drawn)	21.5	130.0*	1.82	0.8	43.1
O=C(Nc1ccc(CSc2ccccc2)cc1)c1ccccc1	-2.5	112.9	1.05	1	6.3
Nc1ccc(-c2ccc(C(=O)O)s2)cn1	-4.2	110.6	1.1	1	7.1
CCOC(=O)c1c(C)oc2c1c(CN1CCN(C(=O)OCC)CC1)c(O)c1ccccc12	-9.5	99.7	4.29*	1.1	156.6*
O=C(O)CSc1nnc(NC(=O)c2ccc3c(c2)OCO3)s1	91.3*	65.1	0.92	0.1	1.2
CC(=O)N1N=C(c2ccc(C)cc2)OC1c1ccc(C)cc1 (stereo not drawn)	-4.1	122.2	1.77	1	28.8
CC(=O)Nc1ccc(NS(=O)(=O)c2ccc(C)cc2)c([N+](=O)[O-])c1	-2.6	104.9	0.87	1	9.9
COc1cc(/C=C2/CCc3ccccc3C2=O)cc(OC)c1OC	-0.4	104.6	3.83*	1	26.6
CCN(CC)c1ccc(-c2nnc(SCC(=O)Nc3ccccc3C#N)n2-c2ccccc2)cc1	-8.7	105.3	0.75	1.1	1.9
CCOC(=O)c1c(C)oc2c1c(CN1CCN(CCO)CC1)c(O)c1ccccc12	-2.5	89.1	2.71	1	120.4
Cc1cc(C=C2C(=O)c3ccccc3C2=O)c(C)n1C	37.8	96.5	6.27*	0.6	98.9
CC(=O)Nc1ccc(S(=O)(=O)N(C)CC(=O)OCC(=O)Nc2cccnc2Cl)cc1	-3.9	109.5	1.19	1	13.7
SMILES	FLuc inh counter	STAT1 act	NF-kB neuron act	FLuc act counter	APP 5'UTR act
COc1ccc(-c2ccc(C(=S)N3CCN(C(C)=O)CC3)o2)cc1	3.8	119.1	1.17	1	2.5
O=C(Nc1nc2ccccc2[nH]1)C1CCCO1 (stereo not drawn)	-3.5	105.9	1.75	1	30.1
CCOc1ccc(Nc2nnc(Cc3ccc(OC)cc3)c(=O)[nH]2)cc1	-5.3	98.3	1.23	1.1	-11.9
CCOc1cnc(-c2c(-c3c(Cl)cccc3Cl)noc2C)o1	-1.6	92.1	1.01	1	6.2
Cc1ccc(O)c(-c2cc(-c3cccc(F)c3)n[nH]2)c1	-4.3	93.2	5.04*	1	43.3
COC(=O)c1ccccc1N/C=C/C(=O)c1ccc(Br)cc1	1.0	122.6	1.87	1	25.0
COC(=O)c1c(-c2ccccc2)csc1NC1=NS(=O)(=O)c2ccccc21	65.4*	135.5*	1.17	0.3	134.7
O=C(Nc1ccc(Cl)cn1)c1ccccc1F	41.9	132.8*	2.86	0.6	182.9*
CC(C)c1ccc(OCC(=O)NC2=NCCS2)cc1	57.2*	125.5	1.54	0.4	25.8
COc1ccc(-c2ccc3ccccc3n2)cc1	71.6*	78.1	10.2*	0.3	206.3*
O=C(Nc1ccc2c(c1)OCO2)c1cccs1	36.0	121.9	3.43*	0.6	62.0
O=C(Nc1ccc(N=Nc2ccccc2)cc1)c1ccc(Cl)cc1Cl	-5.0	107.2	0.77	1.1	-5.1
Cn1c(CNc2ccc(Cl)cc2)nc2ccccc21	43.6	143.0*	3.9*	0.6	175.0*
O=[N+]([O-])c1nn(-c2ccc3c(c2)OCCO3)n(O)c1=NCc1ccc(F)cc1	5.6	143.3*	2.87	0.9	95.7
